Experimental data published in ChEMBL document CHEMBL1143078, “Synthesis and anti-Helicobacter pylori activity of 5-(nitroaryl)-1,3,4-thiadiazoles with certain sulfur containing alkyl side chain” (Bioorg Med Chem Lett, 2008).
Values after ≈ are worked out from the molar mass of the structure shown.

Tests used:
Helicobacter pylori [1] = test: Antibacterial activity against Helicobacter pylori isolate assessed as inhibition zone diameter at 4 ug/disk after 3-5 days by paper disk diffusion assay; type: functional
Summary of the method: (§1)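 Filter-paper disk diffusion (6 mm disks), with the compound applied in 40 µL methanol and dried. Disks placed on Mueller–Hinton agar with 7% defibrinated horse blood, inoculated with 48 h H. pylori clinical-isolate suspension at 2 McFarland (10^7-10^8 CFU/mL). Incubated 3–5 days at 37 °C microaerophilically (5% O2, 15% CO2, 80% N2). Mean inhibition-zone diameter (mm) from triplicates.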

Candida albicans = test: Antifungal activity against Candida albicans PTCC 5027 after 72 hrs by agar dilution method; type: functional
Helicobacter pylori [2] = test: Antibacterial activity against metronidazole-resistant Helicobacter pylori assessed as inhibition zone diameter at 16 ug/disk after 3-5 days by paper disk diffusion assay; type: functional
Summary of the method: (§2)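 Filter paper disks (6 mm) loaded with compound in 40 μL methanol, dried, placed on Mueller–Hinton agar with 7% defibrinated horse blood pre-inoculated with H. pylori suspension (2 McFarland, 10⁷-10⁸ CFU/mL; 48 h cultures checked for coccoid forms); incubated microaerophilically (5% O2, 15% CO2, 80% N2) at 37 °C for 3–5 days; mean inhibition zone diameter (mm) of triplicates.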

Helicobacter pylori [3] = test: Antibacterial activity against Helicobacter pylori isolate assessed as inhibition zone diameter at 32 ug/disk after 3-5 days by paper disk diffusion assay; type: functional; summary of the method: as §1
Helicobacter pylori [4] = test: Antibacterial activity against metronidazole-sensitive Helicobacter pylori assessed as inhibition zone diameter at 16 ug/disk after 3-5 days by paper disk diffusion assay; type: functional; summary of the method: as §2
Helicobacter pylori [5] = test: Antibacterial activity against Helicobacter pylori isolate assessed as inhibition zone diameter at 1 ug/disk after 3-5 days by paper disk diffusion assay; type: functional; summary of the method: as §1
Helicobacter pylori [6] = test: Antibacterial activity against Helicobacter pylori isolate assessed as inhibition zone diameter at 8 ug/disk after 3-5 days by paper disk diffusion assay; type: functional; summary of the method: as §1
Helicobacter pylori [7] = test: Antibacterial activity against Helicobacter pylori isolate assessed as inhibition zone diameter at 2 ug/disk after 3-5 days by paper disk diffusion assay; type: functional; summary of the method: as §1
Helicobacter pylori [8] = test: Antibacterial activity against metronidazole-sensitive Helicobacter pylori assessed as inhibition zone diameter at 8 ug/disk after 3-5 days by paper disk diffusion assay; type: functional; summary of the method: as §1
[9] = Cytotoxicity against mouse NIH/3T3 cells after 72 hrs by MTT assay; type: cell-based; details: NIH3T3, 72 h
Summary of the method: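 NIH/3T3 mouse fibroblasts in exponential phase trypsinized and seeded at 5×10^4 cells/mL, then given serially diluted compound in triplicate and incubated 72 h. MTT (5 mg/mL solution) added for 1 h, formazan dissolved in DMSO, absorbance read at 492 nm. IC50 calculated from dose-response curves versus untreated controls, as mean ± SD of triplicates.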

[10] = test system: Staphylococcus epidermidis; test: Antibacterial activity against Staphylococcus epidermidis ATCC 12228 after 18 hrs by serial dilution method; type: functional; details: ATCC 12228, 18 h
Summary of the method: (§3)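 Agar dilution MIC. Compound stock diluted with water, then serially doubled in melted Mueller–Hinton agar to 64, 32, 16 and 8 µg/mL. Plates inoculated with 1-5 × 10^4 CFU and incubated 18 h at 37 °C. MIC is the lowest concentration giving no visible growth.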

Helicobacter pylori [11] = test: Antibacterial activity against metronidazole-sensitive Helicobacter pylori assessed as inhibition zone diameter at 32 ug/disk after 3-5 days by paper disk diffusion assay; type: functional; summary of the method: as §1
Aspergillus niger = test: Antifungal activity against Aspergillus niger PTCC 5012 after 72 hrs by agar dilution method; type: functional
Summary of the method: (§4)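 Agar dilution on Sabouraud dextrose agar. Compound stocks in DMSO. Inocula about 10^5 CFU/mL from log-phase broth cultures. Plates run in triplicate at 30 °C: about 24–48 h for yeasts, about 72 h for moulds, about 168 h for dermatophytes. MIC is the lowest concentration with no visible growth on the plate.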

Helicobacter pylori [12] = test: Antibacterial activity against metronidazole-resistant Helicobacter pylori assessed as inhibition zone diameter at 8 ug/disk after 3-5 days by paper disk diffusion assay; type: functional; summary of the method: as §2
Helicobacter pylori [13] = test: Antibacterial activity against Helicobacter pylori isolate assessed as inhibition zone diameter at 0.5 ug/disk after 3-5 days by paper disk diffusion assay; type: functional; summary of the method: as §1
Nannizzia gypsea = test: Antifungal activity against Microsporum gypseum PTCC 5070 after […] by agar dilution method; type: functional; summary of the method: as §4
Staphylococcus aureus = test: Antibacterial activity against Staphylococcus aureus ATCC 6538P after 18 hrs by serial dilution method; type: functional; summary of the method: as §3
Escherichia coli = test: Antibacterial activity against Escherichia coli ATCC 8739 after 18 hrs by serial dilution method; type: functional; details: ATCC 8739, 18 h; summary of the method: as §3
Klebsiella pneumoniae = test: Antibacterial activity against Klebsiella pneumoniae ATCC 10031 after 18 hrs by serial dilution method; type: functional; details: ATCC 10031, 18 h; summary of the method: as §3
Helicobacter pylori [14] = test: Antibacterial activity against Helicobacter pylori isolate assessed as inhibition zone diameter at 16 ug/disk after 3-5 days by paper disk diffusion assay; type: functional; summary of the method: as §1
Saccharomyces cerevisiae = test: Antifungal activity against Saccharomyces cerevisiae PTCC 5177 after 72 hrs by agar dilution method; type: functional
Helicobacter pylori [15] = test: Antibacterial activity against metronidazole-resistant Helicobacter pylori assessed as inhibition zone diameter at 32 ug/disk after 3-5 days by paper disk diffusion assay; type: functional; summary of the method: as §2

SMILES	Activity (Helicobacter pylori [1]) [mm]	MIC (Candida albicans) [mg/L]	Activity (Helicobacter pylori [3]) [mm]	Activity (Helicobacter pylori [4]) [mm]	Activity (Helicobacter pylori [5]) [mm]	Activity (Helicobacter pylori [6]) [mm]	Activity (Helicobacter pylori [7]) [mm]	Activity (Helicobacter pylori [8]) [mm]	IC50 [9] [mg/L]	MIC [10] [mg/L]	Activity (Helicobacter pylori [11]) [mm]	MIC (Aspergillus niger) [mg/L]	Activity (Helicobacter pylori [13]) [mm]	MIC (Nannizzia gypsea) [mg/L]	MIC (Staphylococcus aureus) [mg/L]	MIC (Escherichia coli) [mg/L]	MIC (Klebsiella pneumoniae) [mg/L]	Activity (Helicobacter pylori [14]) [mm]	MIC (Saccharomyces cerevisiae) [mg/L]	Activity (Helicobacter pylori [15]) [mm]	also measured
CCS(=O)(=O)CCSc1nnc(-c2ccc([N+](=O)[O-])o2)s1	23.5	> 32	36.5	43	12.6	29.1	18.3	37	4.2 (≈ 12 µM)	32 (≈ 91.6 µM)	46	> 32	6.6	> 32	> 32	> 32	> 32	33.1	> 32	41	Activity (Helicobacter pylori [2]): 34 mm; Activity (Helicobacter pylori [12]): 29 mm
Cc1ncc([N+](=O)[O-])n1CCO [METRONIDAZOLE]	8.75	–	20.7	23	6	16.3	7.5	18	–	–	27	–	6	–	–	–	–	18.4	–	14	Activity (Helicobacter pylori [2]): 12 mm; Activity (Helicobacter pylori [12]): 11 mm
CCS(=O)(=O)CCSc1nnc(-c2ncc([N+](=O)[O-])n2C)s1	23.4	> 32	40.7	40	11.9	29.7	16.5	35	100 (≈ 275 µM)	32 (≈ 88 µM)	47	> 32	8.5	> 32	> 32	> 32	> 32	35.8	> 32	–	Activity (Helicobacter pylori [12]): 36 mm
CCSCCSc1nnc(-c2ccccc2[N+](=O)[O-])s1	–	> 32	–	6	–	–	–	6	–	32 (≈ 97.7 µM)	6	> 32	–	> 32	> 32	> 32	> 32	–	> 32	–	–
CCS(=O)(=O)CCSc1nnc(-c2ccccc2[N+](=O)[O-])s1	–	> 32	–	9	–	–	–	6	–	32 (≈ 89 µM)	15	> 32	–	> 32	> 32	> 32	> 32	–	> 32	13	–
CCS(=O)(=O)CCSc1nnc(-c2cccc([N+](=O)[O-])c2)s1	–	> 32	–	6	–	–	–	6	–	32 (≈ 89 µM)	26	> 32	–	> 32	> 32	> 32	> 32	–	> 32	25	–
CCS(=O)(=O)CCSc1nnc(-c2ccc([N+](=O)[O-])cc2)s1	–	> 32	–	24	–	–	–	19	–	32 (≈ 89 µM)	30	> 32	–	> 32	> 32	> 32	> 32	–	> 32	27	–
CCSCCSc1nnc(-c2ccc([N+](=O)[O-])s2)s1	37.1	> 32	47.2	50	22.9	44.4	28.9	50	4.5 (≈ 13.5 µM)	32 (≈ 96 µM)	50	> 32	16.8	> 32	> 32	> 32	> 32	47	> 32	–	–
CC1(C)S[C@@H]2[C@H](NC(=O)[C@H](N)c3ccc(O)cc3)C(=O)N2[C@H]1C(=O)O [AMOXICILLIN]	–	–	–	–	24.5	–	–	–	–	–	–	–	–	–	–	–	–	–	–	–	–
CCSCCSc1nnc(-c2cccc([N+](=O)[O-])c2)s1	–	> 32	–	6	–	–	–	6	–	32 (≈ 97.7 µM)	9	> 32	–	> 32	> 32	> 32	> 32	–	> 32	–	–
CCSCCSc1nnc(-c2ccc([N+](=O)[O-])cc2)s1	–	> 32	–	16	–	–	–	6	–	32 (≈ 97.7 µM)	20	> 32	–	> 32	> 32	> 32	> 32	–	> 32	–	–
CCS(=O)(=O)CCSc1nnc(-c2ccc([N+](=O)[O-])s2)s1	37.5	> 32	47.6	>50	24.9	44.2	31.9	>50	11.6 (≈ 31.7 µM)	32 (≈ 87.6 µM)	>50	> 32	18.2	> 32	> 32	> 32	> 32	46.7	> 32	–	–
CCSCCSc1nnc(-c2ccc([N+](=O)[O-])o2)s1	21.5	> 32	34.9	31	11.1	28.3	16.4	22	5 (≈ 15.8 µM)	32 (≈ 101 µM)	42	> 32	6	> 32	> 32	> 32	> 32	30.7	> 32	28	Activity (Helicobacter pylori [2]): 21 mm; Activity (Helicobacter pylori [12]): 16 mm
CCSCCSc1nnc(-c2ncc([N+](=O)[O-])n2C)s1	25.4	> 32	42.6	37	15	31.7	19.5	32	61.5 (≈ 186 µM)	32 (≈ 96.5 µM)	48	> 32	12.2	> 32	> 32	> 32	> 32	36.5	> 32	59	Activity (Helicobacter pylori [2]): 47 mm; Activity (Helicobacter pylori [12]): 35 mm
